According to ChEMBL document CHEMBL4145654, “Structure-Based Discovery of CF53 as a Potent and Orally Bioavailable Bromodomain and Extra-Terminal (BET) Bromodomain Inhibitor” (J Med Chem, 2018):

Assays:
[1] = target: T1, Bromodomain-containing protein 2 (Homo sapiens, UniProt P25440); assay: Binding affinity to human BRD2 bromodomain 2 (E348 to D455 residues) expressed in bacterial expression system by BROMOscan assay
[2] = target: Bromodomain-containing protein 7 (Homo sapiens, UniProt Q9NPI1); assay: Binding affinity to human BRD7 (L125 to R254 residues) expressed in bacterial expression system by BROMOScan assay
Sequence of Bromodomain-containing protein 7 (Q9NPI1 whole entry, the tested form may be a part): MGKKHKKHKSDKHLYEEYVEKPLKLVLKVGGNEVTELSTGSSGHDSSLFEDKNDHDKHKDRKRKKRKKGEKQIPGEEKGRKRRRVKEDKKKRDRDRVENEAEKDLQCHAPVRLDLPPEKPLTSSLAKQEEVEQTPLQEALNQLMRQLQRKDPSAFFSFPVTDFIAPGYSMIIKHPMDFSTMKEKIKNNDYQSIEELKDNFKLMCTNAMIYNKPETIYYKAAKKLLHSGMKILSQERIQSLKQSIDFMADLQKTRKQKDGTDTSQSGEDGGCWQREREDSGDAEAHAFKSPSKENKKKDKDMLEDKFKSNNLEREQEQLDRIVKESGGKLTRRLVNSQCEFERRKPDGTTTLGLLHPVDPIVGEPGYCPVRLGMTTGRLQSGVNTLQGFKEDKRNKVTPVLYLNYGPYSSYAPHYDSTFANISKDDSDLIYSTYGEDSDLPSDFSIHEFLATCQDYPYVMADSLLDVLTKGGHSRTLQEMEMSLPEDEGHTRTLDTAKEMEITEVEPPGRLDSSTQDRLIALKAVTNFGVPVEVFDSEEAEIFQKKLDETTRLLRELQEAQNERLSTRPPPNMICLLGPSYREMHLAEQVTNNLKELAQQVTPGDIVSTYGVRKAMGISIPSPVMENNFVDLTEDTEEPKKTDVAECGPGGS

[3] = target: Bromodomain testis-specific protein (Homo sapiens, UniProt Q58F21); assay: Binding affinity to human BRDT bromodomain 2 (K250 to E382 residues) expressed in bacterial expression system by BROMOscan assay
Homo sapiens [4] = species: Homo sapiens; assay: Selectivity index, ratio of Kd for human CECR2 (P423 to D543 residues) to Kd for human BRD4 bromodomain 1 (N44 to E168 residues)
MOLM-13 = assay: Growth inhibition of human MOLM13 cells after 4 days by WST-8 assay; type: functional, cell-based; details: MOLM-13, 96 h
How it was run: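 Leukemia cells, used within 3 months of thaw, were seeded at 10 000 cells/well and exposed to serially diluted compound in culture medium for 4 days. WST-8 reagent was added at 10% (v/v) final for 1−3 h, and absorbance was read at 450 nm. Readings were normalized to DMSO-treated cells, and the IC50 was fitted by nonlinear regression.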

Homo sapiens [5] = species: Homo sapiens; assay: Selectivity index, ratio of Kd for human CREBBP (R1081 to G1197 residues) to Kd for human BRD4 bromodomain 2 (K333 to E460 residues)
[6] = target: Bromodomain and PHD finger-containing protein 3 (Homo sapiens, UniProt Q9ULD4); assay: Binding affinity to human BRPF3 (E588 to G701 residues) expressed in bacterial expression system by BROMOScan assay
Sequence of Bromodomain and PHD finger-containing protein 3 (Q9ULD4 whole entry, the tested form may be a part): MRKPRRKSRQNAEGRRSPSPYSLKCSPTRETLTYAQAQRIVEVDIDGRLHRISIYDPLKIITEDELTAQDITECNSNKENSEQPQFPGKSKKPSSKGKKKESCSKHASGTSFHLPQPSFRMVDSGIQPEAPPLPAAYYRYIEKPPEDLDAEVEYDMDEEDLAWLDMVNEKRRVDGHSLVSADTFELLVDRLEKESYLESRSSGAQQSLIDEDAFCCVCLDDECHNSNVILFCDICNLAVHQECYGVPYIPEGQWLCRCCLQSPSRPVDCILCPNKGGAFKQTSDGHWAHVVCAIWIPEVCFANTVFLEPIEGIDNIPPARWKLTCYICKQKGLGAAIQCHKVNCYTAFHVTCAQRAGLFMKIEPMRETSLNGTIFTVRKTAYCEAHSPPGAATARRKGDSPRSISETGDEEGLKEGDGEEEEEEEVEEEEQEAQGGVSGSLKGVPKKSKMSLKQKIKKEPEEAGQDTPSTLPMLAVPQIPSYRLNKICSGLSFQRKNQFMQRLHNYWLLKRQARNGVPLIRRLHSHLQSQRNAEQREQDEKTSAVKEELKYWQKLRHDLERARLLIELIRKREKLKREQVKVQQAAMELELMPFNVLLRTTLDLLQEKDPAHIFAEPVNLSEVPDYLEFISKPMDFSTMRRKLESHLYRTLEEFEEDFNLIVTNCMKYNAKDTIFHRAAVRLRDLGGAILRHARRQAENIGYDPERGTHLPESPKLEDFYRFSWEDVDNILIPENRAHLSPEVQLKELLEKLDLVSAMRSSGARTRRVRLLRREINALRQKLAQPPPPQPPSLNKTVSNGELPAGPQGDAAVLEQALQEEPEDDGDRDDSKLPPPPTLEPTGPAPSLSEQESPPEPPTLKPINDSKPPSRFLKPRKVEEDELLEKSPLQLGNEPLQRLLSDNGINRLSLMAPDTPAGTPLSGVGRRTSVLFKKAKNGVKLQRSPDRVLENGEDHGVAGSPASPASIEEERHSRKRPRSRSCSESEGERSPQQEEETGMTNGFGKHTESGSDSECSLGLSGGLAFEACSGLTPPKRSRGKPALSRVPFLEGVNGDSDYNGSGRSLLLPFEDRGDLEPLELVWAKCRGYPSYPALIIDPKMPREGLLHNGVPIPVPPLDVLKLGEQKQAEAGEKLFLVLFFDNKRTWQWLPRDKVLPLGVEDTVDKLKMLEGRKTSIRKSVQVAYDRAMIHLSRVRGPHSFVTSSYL

RS4-11 = assay: Antitumor activity against human RS4:11 cells xenografted in SCID mouse assessed as tumor growth inhibition at 50 mg/kg administered via oral gavage measured on day 35; type: functional; details: RS4-11, po, 840 h, read-out: TGI
How it was run: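 Each SCID mouse received a single dorsal subcutaneous tumor of 5 × 10⁶ RS4;11 or MDA-MB-231 cells in 50% Matrigel. At about 100 mm3, mice were randomised to treatment or vehicle control groups. Dosing was by oral gavage at the stated schedules. Tumor volume was L × W²/2, and body weight was tracked. TGI versus vehicle at end of treatment was tested by unpaired two-tailed t-test.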

[7] = target: Bromodomain-containing protein 3 (Homo sapiens, UniProt Q15059); assay: Binding affinity to human BRD3 bromodomain 2 (G306 to P416 residues) expressed in bacterial expression system by BROMOscan assay
Homo sapiens [8] = species: Homo sapiens; assay: Selectivity index, ratio of Kd for human CECR2 (P423 to D543 residues) to Kd for human BRD2 bromodomain 1 (K71 to N194 residues)
[9] = target: ATPase family AAA domain-containing protein 2 (Homo sapiens, UniProt Q6PL18); assay: Binding affinity to human ATAD2A (Q981 to R1108 residues) expressed in bacterial expression system by BROMOScan assay
Homo sapiens [10] = species: Homo sapiens; assay: Selectivity index, ratio of Kd for human CREBBP (R1081 to G1197 residues) to Kd for human BRD2 bromodomain 2 (E348 to D455 residues)
[11] = target: Bromodomain-containing protein 1 (Homo sapiens, UniProt O95696); assay: Binding affinity to human BRD1 (E556 to A688 residues) expressed in bacterial expression system by BROMOScan assay
Sequence of Bromodomain-containing protein 1 (O95696 whole entry, the tested form may be a part): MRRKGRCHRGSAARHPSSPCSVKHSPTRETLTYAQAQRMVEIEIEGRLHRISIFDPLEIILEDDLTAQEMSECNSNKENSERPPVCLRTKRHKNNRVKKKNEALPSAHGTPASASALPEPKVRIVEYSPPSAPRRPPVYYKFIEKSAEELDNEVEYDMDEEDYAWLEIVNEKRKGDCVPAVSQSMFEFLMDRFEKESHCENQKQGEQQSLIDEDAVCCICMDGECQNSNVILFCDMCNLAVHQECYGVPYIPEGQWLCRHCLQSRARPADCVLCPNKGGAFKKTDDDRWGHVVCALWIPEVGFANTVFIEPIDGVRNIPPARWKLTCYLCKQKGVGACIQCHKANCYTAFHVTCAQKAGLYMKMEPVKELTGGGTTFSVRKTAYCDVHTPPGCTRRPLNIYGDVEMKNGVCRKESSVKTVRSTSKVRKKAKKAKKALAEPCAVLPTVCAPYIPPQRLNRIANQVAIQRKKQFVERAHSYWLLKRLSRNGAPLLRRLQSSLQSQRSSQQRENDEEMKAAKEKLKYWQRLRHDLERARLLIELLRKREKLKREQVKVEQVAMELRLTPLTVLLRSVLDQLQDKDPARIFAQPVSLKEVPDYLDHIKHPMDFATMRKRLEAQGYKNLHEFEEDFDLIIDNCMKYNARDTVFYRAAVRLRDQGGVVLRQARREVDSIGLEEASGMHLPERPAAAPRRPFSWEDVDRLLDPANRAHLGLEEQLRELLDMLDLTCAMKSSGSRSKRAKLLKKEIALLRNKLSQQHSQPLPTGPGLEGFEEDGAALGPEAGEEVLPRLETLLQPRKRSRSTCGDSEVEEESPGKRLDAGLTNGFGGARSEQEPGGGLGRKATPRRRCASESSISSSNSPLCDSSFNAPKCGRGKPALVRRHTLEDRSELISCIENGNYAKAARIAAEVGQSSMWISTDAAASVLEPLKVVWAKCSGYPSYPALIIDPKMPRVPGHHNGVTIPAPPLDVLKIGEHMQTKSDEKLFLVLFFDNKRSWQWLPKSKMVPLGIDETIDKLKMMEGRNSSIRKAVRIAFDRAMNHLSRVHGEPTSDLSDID

[12] = target: T1, Bromodomain-containing protein 2; assay: Binding affinity to human BRD2 bromodomain 1 (K71 to N194 residues) expressed in bacterial expression system by BROMOscan assay
[13] = target: Bromodomain-containing protein 8 (Homo sapiens, UniProt Q9H0E9); assay: Inhibition of BRD8 bromodomain 1 (unknown origin) by BROMOScan assay
Homo sapiens [14] = species: Homo sapiens; assay: Selectivity index, ratio of Kd for human CECR2 (P423 to D543 residues) to Kd for human BRDT bromodomain 2 (K250 to E382 residues)
Homo sapiens [15] = species: Homo sapiens; assay: Selectivity index, ratio of Kd for human EP300 (A1040 to G1161 residues) to Kd for human BRD3 bromodomain 1 (P24 to E144 residues)
[16] = target: SWI/SNF-related matrix-associated actin-dependent regulator of chromatin subfamily A member 2 (Homo sapiens, UniProt P51531); assay: Binding affinity to human SMARCA2 (S1377 to Q1486 residues) expressed in bacterial expression system by BROMOScan assay
CREB-binding protein = CREB-binding protein (Homo sapiens, UniProt Q92793); assay: Binding affinity to human CREBBP (R1081 to G1197 residues) expressed in bacterial expression system by BROMOscan assay
[17] = target: Histone acetyltransferase KAT2B (Homo sapiens, UniProt Q92831); assay: Binding affinity to human PCAF (G715 to D831 residues) expressed in bacterial expression system by BROMOScan assay
Sequence of Histone acetyltransferase KAT2B (Q92831 whole entry, the tested form may be a part): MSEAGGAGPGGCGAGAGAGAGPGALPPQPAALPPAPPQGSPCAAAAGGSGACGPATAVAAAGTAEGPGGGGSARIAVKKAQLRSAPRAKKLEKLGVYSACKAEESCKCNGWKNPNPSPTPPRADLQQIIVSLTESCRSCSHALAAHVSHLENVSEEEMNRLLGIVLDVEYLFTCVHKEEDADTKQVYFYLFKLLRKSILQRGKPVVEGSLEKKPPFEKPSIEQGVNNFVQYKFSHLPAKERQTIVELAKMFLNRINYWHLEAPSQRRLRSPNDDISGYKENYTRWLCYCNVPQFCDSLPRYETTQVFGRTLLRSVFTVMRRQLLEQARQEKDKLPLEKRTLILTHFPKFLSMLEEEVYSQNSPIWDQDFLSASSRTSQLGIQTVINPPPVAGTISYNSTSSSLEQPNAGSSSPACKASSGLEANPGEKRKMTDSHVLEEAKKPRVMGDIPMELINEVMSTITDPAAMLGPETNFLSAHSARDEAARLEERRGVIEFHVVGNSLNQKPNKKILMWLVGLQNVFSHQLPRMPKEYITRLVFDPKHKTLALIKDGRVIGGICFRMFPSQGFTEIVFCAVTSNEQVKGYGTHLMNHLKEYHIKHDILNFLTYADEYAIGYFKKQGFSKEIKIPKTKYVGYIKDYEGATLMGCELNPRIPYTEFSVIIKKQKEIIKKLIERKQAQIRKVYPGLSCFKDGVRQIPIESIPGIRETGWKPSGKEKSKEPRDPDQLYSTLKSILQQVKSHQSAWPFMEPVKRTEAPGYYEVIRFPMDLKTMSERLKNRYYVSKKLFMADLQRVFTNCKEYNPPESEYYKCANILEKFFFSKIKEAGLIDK

Mus musculus = assay: Cmax in Balb/c mouse at 25 mg/kg, po by LC-MS/MS analysis; type: ADME, organism-based; parameters: dose 25 mg/kg, route oral; details: in vivo
How it was run: (§1)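 Balb/c mice dosed iv at 5.0 mg/kg or po at 25 mg/kg, compound in vehicle of 20% (v/v) PCP and 70% (v/v) PBS. Serial blood samples taken at 0, 5, 15, 30 min and 1, 2, 4, 6, 8, 24 h. Plasma obtained by centrifugation and stored at −80 °C. Analysis by LC-MS/MS, positive-ion MRM. Parameters from noncompartmental analysis.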

[18] = target: Bromodomain adjacent to zinc finger domain protein 2B (Homo sapiens, UniProt Q9UIF8); assay: Binding affinity to human BAZ2B (S2054 to S2168 residues) expressed in bacterial expression system by BROMOScan assay
Homo sapiens [19] = species: Homo sapiens; assay: Selectivity index, ratio of Kd for human EP300 (A1040 to G1161 residues) to Kd for human BRD2 bromodomain 1 (K71 to N194 residues)
[20] = Clearance in Balb/c mouse at 5 mg/kg, iv by LC-MS/MS analysis; type: ADME, organism-based; details: in vivo; how it was run: as §1
[21] = target: Transcription initiation factor TFIID subunit 1 (Homo sapiens, UniProt P21675); assay: Binding affinity to human TAF1 bromodomain 2 (D1521 to D1656 residues) expressed in bacterial expression system by BROMOScan assay
Homo sapiens [22] = species: Homo sapiens; assay: Selectivity index, ratio of Kd for human EP300 (A1040 to G1161 residues) to Kd for human BRD4 bromodomain 1 (N44 to E168 residues)
Homo sapiens [23] = species: Homo sapiens; assay: Selectivity index, ratio of Kd for human EP300 (A1040 to G1161 residues) to Kd for human BRD4 bromodomain 2 (K333 to E460 residues)
Homo sapiens [24] = species: Homo sapiens; assay: Selectivity index, ratio of Kd for human EP300 (A1040 to G1161 residues) to Kd for human BRDT bromodomain 2 (K250 to E382 residues)
[25] = target: Nucleosome-remodeling factor subunit BPTF (Homo sapiens, UniProt Q12830); assay: Binding affinity to human FALZ (S2791 to H2911 residues) expressed in bacterial expression system by BROMOScan assay

T1 sequence (P25440 whole entry, the tested form may be a part): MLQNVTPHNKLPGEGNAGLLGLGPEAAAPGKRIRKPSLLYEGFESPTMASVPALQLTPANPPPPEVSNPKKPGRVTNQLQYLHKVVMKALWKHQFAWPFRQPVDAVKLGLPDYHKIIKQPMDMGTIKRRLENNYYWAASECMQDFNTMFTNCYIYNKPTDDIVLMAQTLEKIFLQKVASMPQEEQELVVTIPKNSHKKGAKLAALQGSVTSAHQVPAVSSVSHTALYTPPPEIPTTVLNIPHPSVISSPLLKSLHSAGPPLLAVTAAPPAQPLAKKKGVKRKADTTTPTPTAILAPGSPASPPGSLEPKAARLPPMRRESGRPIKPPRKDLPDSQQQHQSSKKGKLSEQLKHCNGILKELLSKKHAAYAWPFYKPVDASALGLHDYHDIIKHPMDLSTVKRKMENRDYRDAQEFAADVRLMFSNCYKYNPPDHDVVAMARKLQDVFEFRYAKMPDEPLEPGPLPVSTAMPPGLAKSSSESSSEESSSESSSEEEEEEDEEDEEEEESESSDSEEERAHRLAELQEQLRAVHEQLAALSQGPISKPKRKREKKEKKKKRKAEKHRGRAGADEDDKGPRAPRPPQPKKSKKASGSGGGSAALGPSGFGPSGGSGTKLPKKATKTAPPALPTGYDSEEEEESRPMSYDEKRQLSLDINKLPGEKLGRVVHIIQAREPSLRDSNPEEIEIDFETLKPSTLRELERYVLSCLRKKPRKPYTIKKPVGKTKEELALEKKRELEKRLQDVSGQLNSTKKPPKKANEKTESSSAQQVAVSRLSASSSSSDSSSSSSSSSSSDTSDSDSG

COc1cc2c(cc1-c1c(C)noc1C)[nH]c1nc(C)nc(Nc3cc(C4CC4)nn3C)c12
Kd [1]: 0.6 nM | Kd [2]: > 5000 nM | Kd [3]: 2.1 nM | Selectivity Index (Homo sapiens [4]): > 50 | IC50 (MOLM-13): 7 nM | Selectivity Index (Homo sapiens [5]): > 20 | Kd [6]: > 5000 nM | inhibition in vivo at 50 mg/kg (RS4-11): 72.3% | Kd [7]: 0.49 nM | Selectivity Index (Homo sapiens [8]): > 50 | Kd [9]: > 5000 nM | Selectivity Index (Homo sapiens [10]): > 20 | Kd [11]: > 5000 nM | Kd [12]: 1.1 nM | Kd [13]: > 5000 nM | Selectivity Index (Homo sapiens [14]): > 50 | Selectivity Index (Homo sapiens [15]): > 50 | Kd [16]: > 5000 nM | Kd (CREB-binding protein): 47 nM | Kd [17]: > 5000 nM | Cmax (Mus musculus): 6400 ng/mL | Kd [18]: > 5000 nM | Selectivity Index (Homo sapiens [19]): > 50 | clearance [20]: 20.8 mL/min/kg | Kd [21]: > 5000 nM | Selectivity Index (Homo sapiens [22]): > 50 | Selectivity Index (Homo sapiens [23]): > 50 | Selectivity Index (Homo sapiens [24]): > 50 | Kd [25]: > 5000 nM
